# Experimental data: PubChem BioAssay AID635 (SRMLSC, 2007)
# Out of some 1,300 compounds screened, about 40 (3%) were called active. Not all results are given here. Results with a measured potency or affinity are listed apart. A number with no mark means an inactive call. How the calls were made is not given here.
# Test: growth inhibition of wild-type E. coli BW25113 pool, dose response, OD615 (AID 635)
# Details: pooled mutant strains; at 100 µM (top of the series)
# Procedure, shortened: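 times: 20 h, 37 °C growth with compound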
row,SMILES,growth inhibition [%]
1,COc1cccc(-c2csc(N3CCN(C(=O)C4CCCCC4)CC3)n2)c1,-1.87
2,COc1ccc(Oc2cn[nH]c2-c2ccc(O)cc2O)cc1,-1.15
3,N=C(N)c1c(O)n(C2CCCCC2)c(=O)n(C2CCCCC2)c1=O,3.33
4,N#Cc1ccc(NC(=O)Nc2ccc(Cl)cc2)cc1,12.7
5,CCCCN1C(=O)C2ON(c3ccccc3C)C(c3ccco3)C2C1=O (stereo unspecified),3.87
6,CCc1nc(N2CCCCC2)c2oc3ccccc3c2n1,-3.08
7,O=C(COc1ccccc1)Nc1ccccc1N1CCCCC1,-2.29
8,CC(C)c1ccc(Nc2nc(NCc3ccco3)nc(N3CCOCC3)n2)cc1,-1.77
9,CCOC(=O)c1c(-c2ccccc2)nnn1-c1nc(OCC)nc(N2CCCCC2)n1,0.78
10,O=c1c(-c2nc3ccccc3o2)c2oc3ccccc3n2c2ccccc12,-2.69
11,CCOC(=O)c1cn(CC)c2cc(N3CCOCC3)c(F)cc2c1=O,3.52
12,Cc1ccc2nc(NC(=O)CNS(=O)(=O)c3ccc(Br)s3)sc2c1,1.78
13,O=C(CCSc1nc(-c2ccco2)cc(C(F)(F)F)n1)N1CCCc2ccccc21,-1.07
14,CC1CCN(S(=O)(=O)c2ccc(Cl)cc2Br)CC1,7.88
15,CCCN(CCC)S(=O)(=O)c1ccc(C(=O)Nc2nnc(-c3cccc(OC)c3)o2)cc1,-1.14
16,COc1ccc(S(=O)(=O)N(Cc2cccs2)C2CCCC2)cc1,3.24
17,Cc1onc(-c2ccccc2)c1C(=O)Nc1nnc(N(C)Cc2ccccc2)s1,-4.99
18,Cc1ccc2c3c1C1(C(=O)N3C(C)(C)CC2C)C(C#N)=C(N)Oc2cc(O)ccc21 (stereo unspecified),4.82
19,Cc1ccc(CN2C(=O)NC(=O)C3(Cc4c(nc5ccccn5c4=O)N4CCCCCC43)C2=O)cc1 (stereo unspecified),-2
20,Cc1noc(C)c1S(=O)(=O)N(CCc1ccccc1)Cc1ccccc1,3.25
21,CCn1cc(C(=O)NC2CCCCC2C)c(=O)c2ccc(C)nc21 (stereo unspecified),7.04

row,SMILES,growth inhibition [%]
1,COc1ccccc1N1CCN(C(c2ccccc2Cl)c2nnnn2C(C)(C)C)CC1 (stereo unspecified),-0.1
2,Cc1nc2c(C(=O)NCc3ccc4c(c3)OCO4)c[nH]n2c(=O)c1Cc1ccccc1F,0.56
3,Cc1cc(NC(=O)C2CCCCC2)nc2c1c(=O)oc1ccccc12,-2.5
4,CC1=C(C(=O)OC2CCCCCCC2)C(c2cccc(O)c2)NC(=O)N1 (stereo unspecified),3.15
5,Cc1[nH]n2c(=O)c3c(nc2c1-c1ccc(Cl)cc1)CCC3,-1.19
6,CCn1cc(C(=O)O)c(=O)c2cnc(N3CCN(C(=O)Nc4ccccc4)CC3)nc21,5.46
7,CC1CCN(S(=O)(=O)c2cccc(C(=O)NCc3cccs3)c2)CC1,0.28
8,O=C(O)c1cc(Cl)c2ccccc2c1O,9.52
9,COC(=O)c1cccc(-n2nnnc2SCC(=O)Nc2nc3c(s2)CCCC3)c1,-0.44
10,O=C(c1ccco1)N1CCN(c2c(-c3ccccc3)c3cc(Cl)ccc3[nH]c2=O)CC1,0.97
11,C=CCn1c(SCC(=O)Nc2ccc3c(c2)CCC3)nnc1-c1cccs1,-0.97
12,COC(=O)c1[nH]c2cccc(OC)c2c1NC(=O)CN1CC2(C)CC1CC(C)(C)C2 (stereo unspecified),1.93
13,Cc1ccc(C)c(SCC(=O)Nc2nnc(-c3ccccc3)o2)c1,6.77
14,CCCCCC(=O)Nc1ccccc1N1CCN(c2ccccc2)CC1,1.48
15,CCn1c2ccccc2c2nnc(SCc3ccccc3)nc21,-4.04
16,O=C(c1cc2ccccc2o1)N1CCN(c2ccccc2Cl)CC1,-2.73
17,N#Cc1c(NC(NC(=O)c2ccco2)C(=O)c2ccccc2)sc2c1CCCC2 (stereo unspecified),1.57
18,Cc1ccc2c(c1)NC(=O)C(CC(=O)NCCCN1CCN(c3cc(Cl)ccc3C)CC1)O2 (stereo unspecified),1.34
19,COc1ccc(C(C)(C)C)cc1NC(=O)Nc1ccc2c(c1)OCO2,2.22
20,COC(=O)c1ccc(CSc2nc3ccccc3o2)cc1,-2.69
21,Cc1ccc(-n2c(C)cc(C(=O)COC(=O)c3c(C)noc3C)c2C)cc1,-5.46

row,SMILES,growth inhibition [%]
1,CCN(CCCNC(=O)c1[nH]c(C)c(C(C)=O)c1C)c1cccc(C)c1,1.22
2,Cc1c(NC(=O)Nc2ccc(Cl)c(Cl)c2)c(=O)n(-c2ccccc2)n1C,1.5
3,CCn1c(CNc2cccc(Cl)c2)nnc1SCC(=O)OC1CCCCC1,1.08
4,CCCc1cc(C(=O)N2CCN(c3ccccc3C)CC2)cs1,3.4
5,CCOc1ccc(-c2nc(C#N)c(N3CCCCCC3)o2)cc1,-1.95
6,CC1(C)CC(=O)C=C(NCCN2CCN(C(=O)Nc3ccc(Cl)c(Cl)c3)CC2)C1,3.54
7,CC(=O)c1c(O)cc(C)n(Nc2nc(C)cc(C)n2)c1=O,-5.46
8,CCOc1ccc(N(CC(=O)Nc2cccc(Cl)c2)S(=O)(=O)c2c(C)noc2C)cc1,2.36
9,CCOC(=O)c1ccc(-n2[nH]c(-c3ccccc3)cc2=O)cc1,-2.7
10,O=C(Nc1cccc(C(F)(F)F)c1)N1CCC(c2nc(-c3ccc(F)cc3)no2)CC1,-2.79
11,CCCCn1nc(NC(=O)c2cccs2)c2cc3ccccc3nc21,-3.62
12,O=S(=O)(N1CCCCC1)n1c(Cc2ccccc2)nc2ccccc21,2.59
13,Cc1csc(SCC(=O)Nc2nc(-c3ccccc3)cs2)n1,0.45
14,O=C(c1ccc2c(=O)n(C3CCCC3)c(=S)[nH]c2c1)N1CCN(C2CCCCC2)CC1,0.27
15,N#Cc1c(N)oc(-c2ccc3c(c2)OCO3)c1-c1ccc2c(c1)OCO2,1.41
16,Cc1cccc(N(C)C(=O)c2cc3cc4ccc(C)cc4nc3o2)c1,-7.96
17,Cc1cccc(N2CCN(C(=O)C34CC5CC(CC(C5)C3)C4)CC2)c1C,4.49
18,CN(C1CCCCC1)S(=O)(=O)c1ccc(NC(=O)c2ccc(Br)o2)cc1,-1.39
19,Cc1cccc(Cc2c(C)nc3c(C(=O)NCc4ccco4)cnn3c2C)c1,-6.42
